Data set [1] has as its system Mus musculus. Briefly: Anti-inflammatory activity against zymosan-induced peritonitis mouse model assessed as decrease in neutrophil recruitment in peritoneal lavage at 1 mg/kg, sc administrated 1 hr prior to zymosan administration and measured after 4 hrs by PI staining based flow cytometry. The data set is classed as functional, organism-based. The following applies: time 5.0 hrs. In short, it runs like this: (§1)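 Mice fasted 2 h, then zymosan A 5 mg/mL in PBS (0.2 mL) i.p. Compound 1 mg/kg s.c. (vehicle 1% DMSO in saline, 10 mL/kg) 1 h before zymosan, or also 2 h after. Lavage at 4 h with 3 mL PBS, EDTA, heparin; centrifuged; supernatant protein by BCA (mg/mL); pellet MPO (mU/mL) or flow cytometry.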
(In general: Flow cytometry measures light scatter and fluorescence of single cells or particles in a stream.)

Data set [2] deals with T1, C-C chemokine receptor type 6 (Homo sapiens) (UniProt P51684).
T1 sequence (whole entry): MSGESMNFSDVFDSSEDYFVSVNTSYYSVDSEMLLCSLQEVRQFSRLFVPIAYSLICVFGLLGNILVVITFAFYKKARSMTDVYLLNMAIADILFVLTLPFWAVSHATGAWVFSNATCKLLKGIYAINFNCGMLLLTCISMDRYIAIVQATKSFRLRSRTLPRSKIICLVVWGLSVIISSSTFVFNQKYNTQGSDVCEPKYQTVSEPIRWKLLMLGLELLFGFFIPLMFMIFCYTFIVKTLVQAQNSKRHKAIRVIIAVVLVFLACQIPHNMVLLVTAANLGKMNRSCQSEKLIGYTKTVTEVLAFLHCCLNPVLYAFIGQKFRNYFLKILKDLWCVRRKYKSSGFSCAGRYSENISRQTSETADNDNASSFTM
Nature of the data set: Agonist activity at CCR6 (unknown origin) transfected in HEK293T cells assessed as beta-arrestin-1 recruitment at 0.030 to 300 uM measured for 20 mins by NanoBiT assay. It is filed as functional, cell-based. The following applies: dose 0.03-300 µM. In short, it runs like this: (§2)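 HEK293T cells (DMEM, 10% FBS) co-transfected with SmBiT C-tagged CCR6 or CCR5 and LgBiT N-tagged human β-arrestin-1 or miniGi; harvested 24 h later, loaded with coelenterazine h 15 min at 37 °C, 10^5 cells/well. Luminescence from recruitment induced by compound (30 nM–300 μM) read for 20 min; CCL20 (30 pM–300 nM) positive control.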
(In general: Arrestin recruitment assays detect the binding of arrestin to an activated receptor.)

The test system of data set [3] is CD4+ve Th. Briefly: Inhibition of cell migration of CCL20-induced human CD4+ve Th cells expressing CCR6 at 50 uM incubated for 3 hrs by FACS analysis. The data set is classed as functional, cell-based. In short, it runs like this: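 Memory CD4+ T cells (20×10^4) in upper chamber of 5.0 μm transwell in IMDM with 0.5% BSA, preincubated with compound (0.5–50 μM) 15 min at 4 °C; 500 ng/ml CCL20 in lower chamber. After 3 h at 37 °C, migrated cells counted with counting beads by flow cytometry; migration index = CCL20-driven / medium-only migration; duplicate or triplicate.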

Data set [4] has as its target C-C chemokine receptor type 5 (Homo sapiens) (UniProt P51681). Briefly: Agonist activity at CCR5 (unknown origin) transfected in HEK293T cells assessed as beta-arrestin-1 recruitment at 0.030 to 300 uM measured for 20 mins by NanoBiT assay. It is filed as functional, cell-based. The conditions noted are these: dose 0.03-300 µM. In short, it runs like this: as §2
The subject of data set [5] is Mus musculus. Nature of the data set: Anti-inflammatory activity against zymosan-induced peritonitis mouse model assessed as decrease in MPO activity in peritoneal lavage at 1 mg/kg, sc administrated 1 hr before and 2 hrs after zymosan administration and measured after 2 hrs by absorbance based assay. The data set is classed as functional, organism-based. The following applies: time 5.0 hrs. In short, it runs like this: as §1

Data set [6] concerns Mus musculus. Nature of the data set: Anti-inflammatory activity against zymosan-induced peritonitis mouse model assessed as decrease in total proteins in peritoneal lavage at 1 mg/kg, sc administrated 1 hr before and 2 hrs after zymosan administration and measured after 2 hrs by BCA assay. The data set is classed as functional, organism-based. The conditions noted are these: time 5.0 hrs. In short, it runs like this: as §1

Data set [7] relates to Mus musculus. Briefly: Anti-colitis activity against TNBS-induced colitis Swiss mouse model assessed as decrease in neutrophil infiltration by measuring MPO activity in colon at 1 mg/kg, sc bid for 3 days by absorbance based assay. It is filed as functional, organism-based. The conditions noted are these: time 3.0 day. In short, it runs like this: (§3)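 Female CD1 Swiss mice (7–12 weeks) skin-sensitized, then after 20 h fast given 5 mg TNBS in 50% ethanol intrarectally 6 days later. Compound 1 mg/kg or vehicle (1% DMSO in saline, 10 mL/kg) s.c. twice daily, 8 h apart, days 1–4; euthanized day 4. DAI from daily weight, stool, bleeding by blinded observers; macroscopic score; colon/lung MPO.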

The subject of data set [8] is Mus musculus. Briefly: Anti-colitis activity against TNBS-induced colitis Swiss mouse model assessed as decrease in disease activity index at 1 mg/kg, sc bid for 3 days. It is filed as functional, organism-based. The following applies: time 3.0 day. In short, it runs like this:
as §3

The target in data set [9] is T1, C-C chemokine receptor type 6 (Homo sapiens). Briefly: Agonist activity at CCR6 (unknown origin) transfected in HEK293T cells assessed as mini-Gi recruitment at 0.030 to 300 uM measured for 20 mins by NanoBiT assay. It is filed as functional, cell-based. The conditions noted are these: dose 0.03-300 µM. In short, it runs like this:
as §2

Data set [10] has as its system CD4+ve Th. Briefly: Cytotoxicity against human CD4+ve Th cells upto 100 uM incubated for 3 hrs by annexin/PI staining based flow cytometry. It is filed as toxicity, cell-based. In short, it runs like this: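 Memory CD4+ T cells from healthy-donor PBMC (Ficoll, magnetic isolation, >95% purity), 20×10^4 cells exposed to compound at 5–500 μM for 3 h at 37 °C, 5% CO2; viability by annexin/propidium iodide flow cytometry.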

Data set [11] deals with Mus musculus. Nature of the data set: Anti-colitis activity against TNBS-induced colitis Swiss mouse model assessed as decrease in neutrophil infiltration by measuring MPO activity in lung at 1 mg/kg, sc bid for 3 days by absorbance based assay. The following applies: time 3.0 day. The data set is classed as functional, organism-based. In short, it runs like this: as §3

The target of data set [12] is C-C chemokine receptor type 5 (Homo sapiens) (UniProt P51681). Briefly: Antagonist activity at CCR5 (unknown origin) transfected in HEK293T cells assessed as CCL5-induced beta-arrestin-1 recruitment at 0.030 to 300 uM measured for 20 mins by NanoBiT assay. It is filed as functional, cell-based. The following applies: filed as antagonist, dose 0.03-300 µM. In short, it runs like this:
(§4)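 NanoBiT complementation in co-transfected HEK293T cells (SmBiT-tagged CCR6 or CCR5, LgBiT-tagged β-arrestin-1 or miniGi), coelenterazine h 15 min at 37 °C. After compound exposure (30 nM–300 μM), cells were stimulated with CCL20 10 nM (CCR6) or CCL5 5 nM (CCR5) and inhibition of chemokine-induced recruitment was monitored by luminescence.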

In data set [13] the test system is Mus musculus. Briefly: Anti-inflammatory activity against zymosan-induced peritonitis mouse model assessed as decrease in MPO activity in peritoneal lavage at 1 mg/kg, sc administrated 1 hr prior to zymosan administration and measured after 4 hrs by absorbance based assay. The data set is classed as functional, organism-based. The following applies: time 5.0 hrs. In short, it runs like this:
as §1

The target of data set [14] is T1, C-C chemokine receptor type 6 (Homo sapiens). Nature of the data set: Antagonist activity at CCR6 (unknown origin) transfected in HEK293T cells assessed as CCL20-induced beta-arrestin-1 recruitment at 0.030 to 300 uM measured for 20 mins by NanoBiT assay. It is filed as functional, cell-based. The conditions noted are these: filed as antagonist, dose 0.03-300 µM. In short, it runs like this:
as §4

Data set [15] has as its system Mus musculus. Nature of the data set: Anti-colitis activity against TNBS-induced colitis Swiss mouse model assessed as decrease in macroscopic injury at 1 mg/kg, sc bid for 3 days. The following applies: time 3.0 day. The data set is classed as functional, organism-based. In short, it runs like this:
as §3

The target in data set [16] is T1, C-C chemokine receptor type 6 (Homo sapiens). Nature of the data set: Antagonist activity at CCR6 (unknown origin) transfected in HEK293T cells assessed as CCL20-induced mini-Gi recruitment at 0.030 to 300 uM measured for 20 mins by NanoBiT assay. The data set is classed as functional, cell-based. The following applies: filed as antagonist, dose 0.03-300 µM. In short, it runs like this:
as §4

Data set [17] concerns Mus musculus. Nature of the data set: Anti-inflammatory activity against zymosan-induced peritonitis mouse model assessed as decrease in total proteins in peritoneal lavage at 1 mg/kg, sc administrated 1 hr prior to zymosan administration and measured after 4 hrs by BCA assay. The data set is classed as functional, organism-based. The following applies: time 5.0 hrs. In short, it runs like this: as §1

Structures are written as SMILES. Active and inactive are the calls of the source. The calls are words filed in the database; no cut-off is given here.

Sequence of C-C chemokine receptor type 5 (Homo sapiens) (P51681 whole entry, looked up): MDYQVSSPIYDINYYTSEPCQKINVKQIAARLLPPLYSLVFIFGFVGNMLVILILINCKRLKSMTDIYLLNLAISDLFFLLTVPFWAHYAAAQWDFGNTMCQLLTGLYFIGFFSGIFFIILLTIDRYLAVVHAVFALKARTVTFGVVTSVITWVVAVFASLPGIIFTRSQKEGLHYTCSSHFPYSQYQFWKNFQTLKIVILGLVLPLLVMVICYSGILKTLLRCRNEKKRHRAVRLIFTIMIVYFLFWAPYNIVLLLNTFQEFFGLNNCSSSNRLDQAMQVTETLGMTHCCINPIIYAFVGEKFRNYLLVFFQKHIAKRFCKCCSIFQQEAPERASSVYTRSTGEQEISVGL

In the case of `Cc1c(C(=O)Nc2ccc(C(F)(F)F)cc2)oc2ccccc12`, the outcome (with Mus musculus [1]; in data set [2]; in data set [4]; in [9]; with Mus musculus [13]; with Mus musculus [17]) was inactive. In the data set on CD4+ve Th [3], the inhibition result was “Active”. In addition, the result (in the data set with Mus musculus [5]; with Mus musculus [6]; in the data set on Mus musculus [7]; with Mus musculus [8]; in the data set on Mus musculus [11]; in data set [12]) was Active. Further, the outcome (in data set [14]; with Mus musculus [15]; in data set [16]) was Active. Further, in the data set with CD4+ve Th [10], the Activity result is “Non-Toxic”.

`C/C(=N\Nc1ccc2ccccc2n1)c1cccc(C(F)(F)F)c1`: the Activity entry in the data set with CD4+ve Th [10] is listed as “Non-Toxic”.

On to `Cc1c(C(=O)Nc2cccc(F)c2)oc2ccccc12`, for which the Activity entry in the data set on CD4+ve Th [10] was “Non-Toxic”.

The values are drawn from ChEMBL document CHEMBL5352413, “Discovery of small-molecules targeting the CCL20/CCR6 axis as first-in-class inhibitors for inflammatory bowel diseases” (Eur J Med Chem, 2022).
